Data as given in ChEMBL document CHEMBL3784997 (J Med Chem, 2016).

Tests used:
[1] = target: Adenosine receptor A2a (Homo sapiens) (UniProt P29274); assay: Displacement of [3H]ZM241385 from human Adenosine A2A receptor expressed in HeLa cells at 1 uM after 30 mins; type: cell-based
Summary of the method: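 Membranes from HeLa cells expressing human A2A were labelled with 3 nM [3H]ZM241385, with non-specific binding defined by 50 µM NECA, and incubated at 25 °C for 30 min. The value is percent displacement of specific binding at 1 µM test compound (n = 2).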

[2] = target: T1, Adenosine receptor A3 (Homo sapiens) (UniProt P0DMS8); assay: Displacement of [3H]NECA from human Adenosine A3 receptor expressed in HeLa cells at 1 uM after 180 mins
T1 sequence (whole entry): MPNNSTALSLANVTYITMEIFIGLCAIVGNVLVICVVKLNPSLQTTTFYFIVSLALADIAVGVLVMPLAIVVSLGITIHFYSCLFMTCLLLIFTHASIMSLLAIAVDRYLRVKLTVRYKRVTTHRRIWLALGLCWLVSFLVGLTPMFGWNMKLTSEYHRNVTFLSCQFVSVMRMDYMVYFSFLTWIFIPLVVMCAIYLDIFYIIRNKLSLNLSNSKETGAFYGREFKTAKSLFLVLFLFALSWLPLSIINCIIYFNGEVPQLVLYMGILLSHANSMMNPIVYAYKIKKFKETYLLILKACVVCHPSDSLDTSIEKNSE

[3] = target: T2, Adenosine receptor A2b (Homo sapiens, UniProt P29275); assay: Displacement of [3H]DPCPX from human Adenosine A2B receptor expressed in HEK293 cells after 30 mins; type: cell-based
T2 sequence (P29275 whole entry): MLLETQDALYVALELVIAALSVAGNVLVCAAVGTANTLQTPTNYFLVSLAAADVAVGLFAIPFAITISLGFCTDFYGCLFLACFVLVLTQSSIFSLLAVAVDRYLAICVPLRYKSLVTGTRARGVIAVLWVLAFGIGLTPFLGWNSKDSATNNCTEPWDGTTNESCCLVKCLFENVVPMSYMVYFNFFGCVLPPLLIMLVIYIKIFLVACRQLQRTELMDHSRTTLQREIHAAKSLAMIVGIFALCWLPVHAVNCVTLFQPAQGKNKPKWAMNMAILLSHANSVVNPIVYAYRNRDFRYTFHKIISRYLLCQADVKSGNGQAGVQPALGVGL

[4] = target: T3, Adenosine receptor A1 (Homo sapiens) (UniProt P30542); assay: Displacement of [3H]DPCPX from human Adenosine A1 receptor expressed in CHO cells at 1 uM after 60 mins; type: cell-based
T3 sequence (whole entry): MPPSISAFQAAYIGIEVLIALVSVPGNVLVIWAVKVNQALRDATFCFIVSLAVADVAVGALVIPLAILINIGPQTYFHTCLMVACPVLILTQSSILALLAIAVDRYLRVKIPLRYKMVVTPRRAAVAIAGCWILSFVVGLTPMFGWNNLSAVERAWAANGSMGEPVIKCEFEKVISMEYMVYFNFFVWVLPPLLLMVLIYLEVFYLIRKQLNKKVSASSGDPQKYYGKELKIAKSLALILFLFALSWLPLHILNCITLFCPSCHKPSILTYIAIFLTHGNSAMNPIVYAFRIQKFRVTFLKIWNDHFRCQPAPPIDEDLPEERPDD
Summary of the method: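 Competition binding on membranes from CHO cells expressing human A1, labelled with 2 nM [3H]DPCPX. Non-specific binding was defined with 10 µM R-PIA, and incubation was at 25 °C for 60 min. The value is percent inhibition of specific binding at 1 µM test compound (n = 2, average).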

[5] = target: T4, Adenosine receptor A2b (Homo sapiens) (UniProt P29275); assay: Displacement of [3H]DPCPX from human Adenosine A2B receptor expressed in HEK293 cells at 1 uM after 30 mins; type: cell-based
T4 sequence (whole entry): T2 sequence (P29275 whole entry)
Summary of the method: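 Membranes from HEK-293 cells expressing human A2B were labelled with 35 nM [3H]DPCPX, with non-specific binding defined by 400 µM NECA, and incubated at 25 °C for 30 min.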

Chain of Adenosine receptor A2a (Homo sapiens) (P29274 whole entry): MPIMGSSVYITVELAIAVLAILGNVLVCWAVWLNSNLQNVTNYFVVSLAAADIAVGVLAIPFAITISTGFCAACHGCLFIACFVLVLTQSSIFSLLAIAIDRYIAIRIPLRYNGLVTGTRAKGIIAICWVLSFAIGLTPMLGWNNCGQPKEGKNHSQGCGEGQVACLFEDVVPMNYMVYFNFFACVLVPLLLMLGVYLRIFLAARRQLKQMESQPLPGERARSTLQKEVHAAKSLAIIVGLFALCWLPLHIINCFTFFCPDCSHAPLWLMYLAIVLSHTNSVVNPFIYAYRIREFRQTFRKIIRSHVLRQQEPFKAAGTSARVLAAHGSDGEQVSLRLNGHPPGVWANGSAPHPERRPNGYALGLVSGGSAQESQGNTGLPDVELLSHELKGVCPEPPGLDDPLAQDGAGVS

CCOC(=O)C1=C(C)Nc2nc3ccccc3n2C1c1cccs1 (racemic)
Activity [1]: 16% | Activity [2]: 1% | Ki [3]: 485 nM | Activity [4]: 8%

CCOC(=O)C1=C(C)NC(=O)CC1c1ccsc1 (racemic)
Activity [1]: 4% | Activity [2]: 13% | Activity [5]: 12% | Activity [4]: 1%

CCOC(=O)C1=C(C)Nc2ncnn2C1c1ccsc1 (racemic)
Activity [1]: 21% | Activity [2]: 2% | Ki [3]: 699 nM | Activity [4]: 3%

CCOC(=O)C1=C(C)Nc2nc3ccccc3n2C1c1ccsc1 (racemic)
Activity [1]: 10% | Activity [2]: 2% | Ki [3]: 29.7 nM | Activity [4]: 3%

O=C1NC2=C(C(=O)OC2)C(c2ccsc2)N1 (racemic)
Activity [1]: 3% | Activity [2]: 2% | Activity [5]: 8% | Activity [4]: 13%

CCOC(=O)C1=C(C)NC(=O)NC1c1cccs1 (centres undefined)
Activity [1]: 33% | Activity [2]: 1% | Activity [5]: 44% | Activity [4]: 1%

CCN1CC2=C(C1=O)C(c1ccco1)NC(=O)N2 (racemic)
Activity [1]: 7% | Activity [2]: 20% | Activity [5]: 17% | Activity [4]: 7%

CCOC(=O)C1=C(C)Nc2nc3ccccc3n2C1c1ccco1 (racemic)
Activity [1]: 14% | Activity [2]: 1% | Ki [3]: 12 nM | Activity [4]: 5%

CC1=C(C(=O)OC(C)C)C(c2cccs2)n2ncnc2N1 (racemic)
Activity [1]: 1% | Activity [2]: 3% | Activity [5]: 1% | Activity [4]: 1%

CC1=C(C(=O)OC(C)C)C(c2ccsc2)NC(=O)N1 (centres undefined)
Activity [1]: 25% | Activity [2]: 1% | Activity [4]: 26%

CCN1CC2=C(C1=O)C(c1cccs1)NC(=O)N2 (racemic)
Activity [1]: 2% | Activity [2]: 21% | Activity [5]: 28% | Activity [4]: 12%

CCOC(=O)C1=C(C)NC(=O)NC1c1ccsc1 (centres undefined)
Activity [1]: 39% | Activity [2]: 24% | Activity [4]: 22%

CC1=C(C(=O)OC(C)C)C(c2ccco2)CC(=O)N1 (racemic)
Activity [1]: 14% | Activity [2]: 31% | Activity [5]: 15% | Activity [4]: 14%

CCN1CC2=C(C1=O)C(c1ccsc1)NC(=O)N2 (racemic)
Activity [1]: 17% | Activity [2]: 31% | Activity [5]: 18% | Activity [4]: 27%

CC1=C(C(=O)OC(C)C)C(c2ccco2)NC(=O)N1 (centres undefined)
Activity [1]: 30% | Activity [2]: 1% | Activity [4]: 20%

CC1=C(C(=O)OC(C)C)C(c2cccs2)n2c(nc3ccccc32)N1 (racemic)
Activity [1]: 17% | Activity [2]: 3% | Ki [3]: 371 nM | Activity [4]: 1%

CC1=C(C(=O)OC(C)C)C(c2ccsc2)n2ncnc2N1 (racemic)
Activity [1]: 2% | Activity [2]: 5% | Ki [3]: 817 nM | Activity [4]: 3%

CCOC(=O)C1=C(C)Nc2nccn2C1c1ccco1 (racemic)
Activity [1]: 5% | Activity [2]: 6% | Ki [3]: 108 nM | Activity [4]: 2%

CC1=C(C(=O)OC(C)C)C(c2ccoc2)n2ncnc2N1 (racemic)
Activity [1]: 2% | Activity [2]: 20% | Ki [3]: 350 nM | Activity [4]: 2%

CCOC(=O)C1=C(C)Nc2ncnn2C1c1cccs1 (racemic)
Activity [1]: 2% | Activity [2]: 15% | Activity [5]: 15% | Activity [4]: 1%

CCOC(=O)C1=C(C)NC(=O)CC1c1cccs1 (racemic)
Activity [1]: 11% | Activity [2]: 21% | Activity [5]: 18% | Activity [4]: 16%

CC1=C(C(=O)OC(C)C)C(c2cccs2)NC(=O)N1 (centres undefined)
Activity [1]: 19% | Activity [2]: 14% | Activity [5]: 44% | Activity [4]: 37%

CC1=C(C(=O)OC(C)C)C(c2ccoc2)n2ccnc2N1 (racemic)
Activity [1]: 4% | Activity [2]: 10% | Ki [3]: 277 nM | Activity [4]: 1%

CCOC(=O)C1=C(C)Nc2ncnn2C1c1ccco1 (racemic)
Activity [1]: 20% | Activity [2]: 4% | Activity [5]: 3% | Activity [4]: 15%

CCOC(=O)C1=C(C)Nc2ncnn2C1c1ccoc1 (racemic)
Activity [1]: 1% | Activity [2]: 4% | Ki [3]: 602 nM | Activity [4]: 2%

CC1=C(C(=O)OC(C)C)C(c2ccsc2)n2c(nc3ccccc32)N1 (racemic)
Activity [1]: 3% | Activity [2]: 21% | Ki [3]: 29.3 nM | Activity [4]: 11%

O=C1NC2=C(C(=O)OC2)C(c2ccoc2)N1 (racemic)
Activity [1]: 3% | Activity [2]: 1% | Activity [5]: 9% | Activity [4]: 9%

O=C1NC2=C(C(=O)OC2)C(c2cccs2)N1 (racemic)
Activity [1]: 1% | Activity [2]: 1% | Activity [5]: 10% | Activity [4]: 1%

CCOC(=O)C1=C(C)Nc2nc3ccccc3n2C1c1ccoc1 (racemic)
Activity [1]: 11% | Activity [2]: 1% | Ki [3]: 20.6 nM | Activity [4]: 7%

CC1=C(C(=O)OC(C)C)C(c2ccoc2)n2c(nc3ccccc32)N1 (racemic)
Activity [1]: 22% | Activity [2]: 2% | Ki [3]: 11.4 nM | Activity [4]: 12%

CC1=C(C(=O)OC(C)C)C(c2cccs2)CC(=O)N1 (racemic)
Activity [1]: 1% | Activity [2]: 22% | Activity [5]: 3% | Activity [4]: 2%

CCOC(=O)C1=C(C)Nc2nccn2C1c1ccoc1 (racemic)
Activity [1]: 1% | Activity [2]: 3% | Activity [5]: 12% | Activity [4]: 2%

CC1=C(C(=O)OC(C)C)C(c2ccoc2)CC(=O)N1 (racemic)
Activity [1]: 25% | Activity [2]: 24% | Activity [5]: 20% | Activity [4]: 23%

CC1=C(C(=O)OC(C)C)C(c2ccoc2)NC(=O)N1 (centres undefined)
Activity [1]: 26% | Activity [2]: 3% | Activity [4]: 25%

CC1=C(C(=O)OC(C)C)C(c2ccsc2)n2ccnc2N1 (racemic)
Activity [1]: 1% | Activity [2]: 1% | Ki [3]: 847 nM | Activity [4]: 3%

CCN1CC2=C(C1=O)C(c1ccoc1)NC(=O)N2 (racemic)
Activity [1]: 13% | Activity [2]: 17% | Activity [5]: 35% | Activity [4]: 16%

CCOC(=O)C1=C(C)NC(=O)CC1c1ccoc1 (racemic)
Activity [1]: 8% | Activity [2]: 15% | Activity [5]: 14% | Activity [4]: 9%

CCOC(=O)C1=C(C)NC(=O)CC1c1ccco1 (racemic)
Activity [1]: 13% | Activity [2]: 24% | Ki [3]: 2540 nM | Activity [4]: 22%

CCOC(=O)C1=C(C)Nc2nccn2C1c1ccsc1 (racemic)
Activity [1]: 3% | Activity [2]: 2% | Activity [5]: 10% | Activity [4]: 1%

CCOC(=O)C1=C(C)NC(=O)NC1c1ccoc1 (centres undefined)
Activity [1]: 39% | Activity [2]: 1% | Activity [4]: 21%

CCOC(=O)C1=C(C)NC(=O)NC1c1ccco1 (centres undefined)
Activity [1]: 41% | Activity [2]: 2% | Activity [4]: 18%

CC1=C(C(=O)OC(C)C)C(c2ccco2)n2ccnc2N1 (racemic)
Activity [1]: 4% | Activity [2]: 2% | Ki [3]: 85.6 nM | Activity [4]: 3%

O=C1NC2=C(C(=O)OC2)C(c2ccco2)N1 (racemic)
Activity [1]: 2% | Activity [2]: 3% | Activity [5]: 2% | Activity [4]: 3%

CC1=C(C(=O)OC(C)C)C(c2ccsc2)CC(=O)N1 (racemic)
Activity [1]: 3% | Activity [2]: 20% | Activity [5]: 21% | Activity [4]: 4%

CC1=C(C(=O)OC(C)C)C(c2cccs2)n2ccnc2N1 (racemic)
Activity [1]: 3% | Activity [2]: 5% | Ki [3]: 728 nM | Activity [4]: 3%
